Results on three compounds are retold here after ChEMBL document CHEMBL1629511, “Naphthylchalcones induce apoptosis and caspase activation in a leukemia cell line: The relationship between mitochondrial damage, oxidative stress, and cell death” (Bioorg Med Chem, 2010).

The structures appear in SMILES notation. The source made the active and inactive calls. The rule behind the calls is not given here.

In test [1] the test system is L1210. Description: Induction of apoptosis in mouse L1210 cells assessed as increase in glutathione reductase activity at IC50 concentration measured after 24 hrs. It counts as functional, cell-based.
The test system of test [2] is L1210. The test is described as follows: Induction of apoptosis in mouse L1210 cells assessed as increase in glutathione S-transferase activity at IC50 concentration measured after 24 hrs. It counts as functional, cell-based. Summed up:
(§1)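 Homogenates came from 6 × 10⁶ L1210 cells after 24 h treatment. GPx was measured with 150 µg protein as NADPH loss at 340 nm. Catalase followed Aebi with 60 µg protein. GST was measured as the GSH–CDNB conjugate at 340 nm. Activities were protein-normalized and given as % of control.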

In test [3] the test system is L1210. The test is described as follows: Cytotoxicity against mouse L1210 cells after 24 hrs by MTT assay in presence of catalase. It counts as functional, cell-based. The conditions noted are these: L1210, 24 h. Summed up: (§2)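 L1210 cells at 1 × 10⁵/well were exposed for 24 h to 1–100 µM compound together with catalase 5000 U/ml, SOD 250 U/ml or Trolox 200 µM. Additive-only controls were run in parallel. Viability was read by MTT (2 h, formazan in DMSO, A540) in triplicate.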

Test [4] concerns L1210. Description: Induction of apoptosis in mouse L1210 cells assessed as increase in glutathione peroxidase activity at IC50 concentration measured after 24 hrs. It counts as functional, cell-based. The method, boiled down: as §1
Test [5] relates to L1210. Description: Induction of lipid peroxidation in mouse L1210 cells at IC50 concentration after 24 hrs by TBARS method. The class given is functional, cell-based. Summed up:
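Homogenates came from 4 × 10⁶ L1210 cells after 24 h treatment. 400 µg protein was mixed with 60 mM Tris–HCl pH 7.4, 0.1 mM DPTA, TCA and 0.73% TBA, boiled 2 h, cooled and centrifuged. A535 was converted to nmol TBARS per µg protein using the MDA extinction coefficient.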

Test [6] deals with L1210. Description: Induction of apoptosis in mouse L1210 cells assessed as increase in caspase 3 activity at IC50 concentration after 2 to 4 hrs. The class given is functional, cell-based. Summed up: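 3 × 10⁶ L1210 cells were treated for 2 or 4 h at 37 °C, then lysed in HEPES pH 7.4 buffer with protease inhibitors, CHAPS and DTT. Extract (50 µg protein) was incubated with 10 µM Ac-DEVD-AMC for 2 h at 37 °C. AMC fluorescence was read at ex 380/em 465 nm, blank-subtracted, and expressed per hour per µg protein (Lowry).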

The subject of test [7] is L1210. Description: Cytotoxicity against mouse L1210 cells after 24 hrs by MTT assay in presence of superoxide dismutase. The conditions noted are these: L1210, 24 h. The class given is functional, cell-based. Summed up: as §2
Test [8] relates to L1210. The test is described as follows: Cytotoxicity against mouse L1210 cells after 72 hrs by MTT assay. It counts as functional, cell-based. Particulars: L1210, 72 h.
Test [9] deals with CCRF-CEM. Description: Cytotoxicity against human CEM cells after 72 hrs by MTT assay. The class given is functional, cell-based. Background: Tetrazolium assays rely on reduction of a dye to a coloured formazan, in cell work by metabolically active cells.
In test [10] the test system is L1210. The test is described as follows: Induction of apoptosis in mouse L1210 cells assessed as decrease in intracellular ATP concentration at IC50 concentration measured up to 24 hrs. It counts as functional, cell-based. The method, boiled down: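 Intracellular ATP: 1 × 10⁶ L1210 cells were treated for up to 24 h. Extracts were made in 1.25% trichloroacetic acid, kept on ice 30 min, neutralized with 1 M Tris–acetate pH 7.5 and centrifuged. Luciferin–luciferase bioluminescence was read and normalized to the cell death percentage over the incubation.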

Test [11] relates to L1210. Description: Induction of apoptosis in mouse L1210 cells assessed as decrease in mitochondrial membrane potential at IC50 concentration after 4 hrs using JC-1 staining by spectrofluorimetric analysis. The class given is functional, cell-based. The method, boiled down:
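L1210 cells at 5 × 10⁵/well were treated for 4 h, then stained with JC-1 (10 µg/ml) for 20 min at 37 °C, washed and resuspended in PBS. Fluorescence was read with excitation at 488 nm and emission at 590/527 nm. The red/green ratio is expressed relative to control (100%).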

Test [12] has as its system L1210. Description: Induction of apoptosis in mouse L1210 cells assessed as DNA fragmentation at IC50 concentration after 24 hrs by agarose gel electrophoresis analysis. It counts as functional, cell-based. Summed up:
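3 × 10⁶ L1210 cells were treated for 24 h, washed with cold PBS, then lysed in EDTA/Tris pH 8.0/NP-40/proteinase K buffer at 50 °C for 2 h. DNA was ethanol-precipitated, washed, treated with RNase A at 37 °C for 1 h and resolved by agarose gel electrophoresis beside a size standard.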

In test [13] the test system is L1210. The test is described as follows: Induction of apoptosis in mouse L1210 cells assessed as increase in catalase activity at IC50 concentration measured after 24 hrs. It counts as functional, cell-based. The method, boiled down:
as §1

Test [14] has as its system L1210. The test is described as follows: Induction of ROS production in mouse L1210 cells at IC50 concentration after 4 hrs.
For test [15], the system named is CCRF-CEM. The test is described as follows: Cytotoxicity against human CEM cells after 48 hrs by MTT assay. It counts as functional, cell-based. Summed up: (§3)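 MTT assay on L1210 or CEM cells grown in DMEM with 10% heat-inactivated FBS. Cells were seeded at 1 × 10⁵/well for 24 h or 5 × 10⁴/well for 48 h, in triplicate, with 1–100 µM compound (DMSO ≤1%). MTT was added for 2 h at 37 °C, formazan dissolved in DMSO, and A540 read. IC50 came from a Hill concentration–response fit.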

Test [16] deals with L1210. Description: Induction of apoptosis in mouse L1210 cells assessed as increase in GSSG level at IC50 concentration measured after 24 hrs. The class given is functional, cell-based. The method, boiled down:
(§4)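 Homogenates came from 3 × 10⁶ L1210 cells after 24 h treatment (phosphate/NaCl/Triton lysis, sonication, 10,000 rpm spin). Total glutathione was measured by the glutathione reductase recycling method (50 µg protein, 75 µM DTNB, 120 µM NADPH, 4 U/ml GR) at 405 nm against a GSH standard. GSSG = (TG − GSH)/2. Values were protein-normalized and given as % of control.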

The subject of test [17] is CCRF-CEM. Description: Cytotoxicity against human CEM cells after 24 hrs by MTT assay. The class given is functional, cell-based. The method, boiled down: as §3
The test system of test [18] is L1210. Description: Cytotoxicity against mouse L1210 cells after 48 hrs by MTT assay. The conditions noted are these: L1210, 48 h. It counts as functional, cell-based. Summed up: as §3
For test [19], the system named is L1210. Description: Cytotoxicity against mouse L1210 cells after 24 hrs by MTT assay in presence of Trolox. The class given is functional, cell-based. The conditions noted are these: L1210, 24 h. Summed up: as §2
Test [20] deals with L1210. Description: Cytotoxicity against mouse L1210 cells after 24 hrs by MTT assay. Particulars: L1210, 24 h. It counts as functional, cell-based. The method, boiled down:
as §3

In test [21] the test system is L1210. The test is described as follows: Induction of apoptosis in mouse L1210 cells assessed as increase in GSH level at IC50 concentration measured after 24 hrs. It counts as functional, cell-based. The method, boiled down:
as §4

For test [22], the system named is L1210. The test is described as follows: Induction of apoptosis in mouse L1210 cells assessed as increase in total glutathione level at IC50 concentration measured after 24 hrs. The class given is functional, cell-based. Summed up: as §4

Turning to `O=C(/C=C/c1cccc(Cl)c1)c1ccc2ccccc2c1`, the result in the test on L1210 [1], in the test on L1210 [2], in the test with L1210 [4], in the test with L1210 [5], with L1210 [6] and in the test with L1210 [10] was Active. Besides, the result with L1210 [11], in the test on L1210 [12], in the test with L1210 [14], with L1210 [16] and with L1210 [22] was Active. Besides, the half-maximal inhibitory concentration (IC50) worked out at 51 µM in the test on L1210 [3]; 30 µM with L1210 [7]; 10 µM in the test with L1210 [8]; 6 µM in the test with CCRF-CEM [9]; 12 µM with CCRF-CEM [15]; 11 µM in the test with CCRF-CEM [17]. Further, the figures for the IC50 in the test on L1210 [18], in the test on L1210 [19] and in the test with L1210 [20] were 23 µM, 34 µM and 38 µM, respectively. Further, the outcome in the test with L1210 [13] and in the test with L1210 [21] was inactive.

In the case of `O=C(/C=C/c1ccccc1)c1ccc2ccccc2c1`, the outcome in the test with L1210 [1], with L1210 [2], in the test on L1210 [4], in the test with L1210 [5], with L1210 [6] and in the test with L1210 [10] was Active. Besides, the outcome in the test on L1210 [12], in the test with L1210 [14], in the test on L1210 [16], with L1210 [21] and with L1210 [22] was Active. The IC50 in the test with L1210 [3] came out at 58 µM; in the test with L1210 [7], 31 µM; with L1210 [8], 17 µM; in the test on CCRF-CEM [9] it was 5 µM; with CCRF-CEM [15], 14 µM; in the test on CCRF-CEM [17] it was 12 µM. Further, the figures for the concentration for half-maximal inhibition (IC50) in the test with L1210 [18], in the test with L1210 [19] and with L1210 [20] were 20 µM, 39 µM and 37 µM, respectively. In addition, the outcome with L1210 [11] and in the test with L1210 [13] was inactive.

On to `O=C(/C=C/c1cccc([N+](=O)[O-])c1)c1ccc2ccccc2c1`, for which the result with L1210 [1], in the test with L1210 [2], with L1210 [4], in the test on L1210 [5], in the test with L1210 [6] and in the test with L1210 [10] was Active. Moreover, the result in the test with L1210 [11], in the test on L1210 [12], with L1210 [14], with L1210 [16] and in the test with L1210 [22] was Active. The half-inhibitory concentration (IC50) with L1210 [3] is 45 µM; in the test with L1210 [7], 20 µM; in the test with L1210 [8], 14 µM; in the test with CCRF-CEM [9], 4 µM; in the test on CCRF-CEM [15] it was 11 µM; in the test with CCRF-CEM [17] it was 11 µM. In addition, the IC50 is 13 µM with L1210 [18], 20 µM in the test on L1210 [19] and 24 µM with L1210 [20]. Moreover, the outcome in the test with L1210 [13] and in the test on L1210 [21] was inactive.

Broadly, the IC50 is the point on the concentration scale where inhibition reaches its midpoint.
